Measurements as given in ChEMBL document CHEMBL2062428, “Cyclooxygenase-1-selective inhibitors based on the (E)-2'-des-methyl-sulindac sulfide scaffold” (J Med Chem, 2012).
The source made the active and inactive calls. No cut-off for these calls is given here.

Columns and labels:
[1] = molecular target: T1, Prostaglandin G/H synthase 1 (Ovis aries) (UniProt P05979); test: Inhibition of ovine COX-1 using [14C] arachidonic acid as substrate at 4 uM preincubated for 17 mins before substrate addition measured after 3 mins by thin-layer chromatographic analysis
T1 sequence (whole entry): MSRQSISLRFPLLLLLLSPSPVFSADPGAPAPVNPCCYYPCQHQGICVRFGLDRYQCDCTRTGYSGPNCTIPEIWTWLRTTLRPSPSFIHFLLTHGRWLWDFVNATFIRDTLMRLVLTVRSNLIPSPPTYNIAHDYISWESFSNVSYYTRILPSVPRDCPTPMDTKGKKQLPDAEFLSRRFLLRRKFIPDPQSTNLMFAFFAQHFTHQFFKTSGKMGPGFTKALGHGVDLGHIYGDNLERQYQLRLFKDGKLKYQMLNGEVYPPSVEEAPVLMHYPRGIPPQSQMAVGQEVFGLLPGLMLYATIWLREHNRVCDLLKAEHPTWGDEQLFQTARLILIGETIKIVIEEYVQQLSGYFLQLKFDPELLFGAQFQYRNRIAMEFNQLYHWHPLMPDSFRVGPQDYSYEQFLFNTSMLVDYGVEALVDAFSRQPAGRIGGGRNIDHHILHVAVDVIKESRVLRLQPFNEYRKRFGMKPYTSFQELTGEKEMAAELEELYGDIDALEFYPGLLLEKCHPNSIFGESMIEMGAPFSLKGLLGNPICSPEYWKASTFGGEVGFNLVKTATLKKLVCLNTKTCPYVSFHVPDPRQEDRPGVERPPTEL
In short: (§1)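 Purified ovine COX-1 or murine COX-2 preincubated with a single 4 μM inhibitor concentration for 17 min. […] Reaction quenched; radioactive products extracted and quantified. Mean ± SEM of two experiments.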

MDA-MB-231 = test: Cytotoxicity against human MDA-MB-231 cells after 48 hrs by WST1 assay; format: functional, cell-based; details: MDA-MB-231, 48 h
[2] = molecular target: T2, Prostaglandin G/H synthase 2 (Mus musculus) (UniProt Q05769); test: Inhibition of mouse COX-2 using [14C] arachidonic acid as substrate at 4 uM preincubated for 17 mins before substrate addition measured after 3 mins by thin-layer chromatographic analysis; in short: as §1
T2 sequence (whole entry): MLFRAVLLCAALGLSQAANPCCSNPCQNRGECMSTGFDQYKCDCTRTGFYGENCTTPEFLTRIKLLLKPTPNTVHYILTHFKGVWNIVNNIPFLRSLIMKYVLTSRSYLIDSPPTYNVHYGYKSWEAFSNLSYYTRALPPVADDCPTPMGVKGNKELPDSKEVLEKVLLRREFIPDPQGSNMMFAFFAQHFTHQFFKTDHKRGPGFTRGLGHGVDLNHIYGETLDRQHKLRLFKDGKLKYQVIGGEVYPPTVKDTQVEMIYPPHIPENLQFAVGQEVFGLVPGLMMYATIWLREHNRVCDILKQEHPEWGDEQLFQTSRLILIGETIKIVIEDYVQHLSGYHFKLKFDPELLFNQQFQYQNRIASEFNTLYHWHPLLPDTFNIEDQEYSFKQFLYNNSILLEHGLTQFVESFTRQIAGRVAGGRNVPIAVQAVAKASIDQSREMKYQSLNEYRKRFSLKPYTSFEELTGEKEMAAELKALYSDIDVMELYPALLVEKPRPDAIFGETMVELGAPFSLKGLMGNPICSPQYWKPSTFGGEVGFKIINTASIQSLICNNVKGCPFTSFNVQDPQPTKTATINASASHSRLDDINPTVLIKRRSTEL

OVCAR-3 [3] = test: Cytotoxicity against human OVCAR3 cells after 2 days by WST1 assay; format: functional, cell-based; details: OVCAR-3, 48 h
In short: (§2)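 Viability of human ovarian carcinoma NIH-OVCAR-3 cells, which express COX-1 but no detectable COX-2, after a 2-day compound treatment. Concentrations up to 250 μM tested. EC50 for growth inhibition derived from concentration–response curves.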

[4] = molecular target: T1, Prostaglandin G/H synthase 1 (Ovis aries); test: Inhibition of ovine COX-1 using [14C] arachidonic acid as substrate at 25 uM preincubated for 17 mins before substrate addition measured after 3 mins by thin-layer chromatographic analysis
[5] = molecular target: T3, Prostaglandin G/H synthase 2 (Homo sapiens) (UniProt P35354); test: Inhibition of COX-2 in human HNSCC 1483 cells using [14C] arachidonic acid as substrate at 5 uM preincubated for 30 mins before substrate addition measured after 30 mins; format: cell-based
T3 sequence (whole entry): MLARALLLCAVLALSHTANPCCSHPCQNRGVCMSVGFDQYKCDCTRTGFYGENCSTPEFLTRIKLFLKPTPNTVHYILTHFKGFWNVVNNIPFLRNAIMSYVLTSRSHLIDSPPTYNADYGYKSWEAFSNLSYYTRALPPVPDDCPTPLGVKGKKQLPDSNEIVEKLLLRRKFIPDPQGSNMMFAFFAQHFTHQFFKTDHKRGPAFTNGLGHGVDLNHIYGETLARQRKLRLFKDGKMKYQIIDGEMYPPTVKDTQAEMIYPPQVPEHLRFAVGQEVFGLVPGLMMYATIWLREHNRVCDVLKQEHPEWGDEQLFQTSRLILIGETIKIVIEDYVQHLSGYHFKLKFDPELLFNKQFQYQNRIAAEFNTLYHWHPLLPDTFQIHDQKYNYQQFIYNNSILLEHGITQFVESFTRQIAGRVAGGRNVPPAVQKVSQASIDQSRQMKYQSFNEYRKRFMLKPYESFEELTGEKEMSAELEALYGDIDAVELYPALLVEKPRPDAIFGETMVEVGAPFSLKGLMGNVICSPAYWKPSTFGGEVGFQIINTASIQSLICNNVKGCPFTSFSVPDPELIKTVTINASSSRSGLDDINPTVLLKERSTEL

[6] = molecular target: T4, Prostaglandin G/H synthase 1 (Ovis aries, UniProt P05979); test: Inhibition of ovine COX-1 using [14C] arachidonic acid as substrate preincubated for 17 mins before substrate addition measured after 3 mins by thin-layer chromatographic analysis
T4 sequence (P05979 whole entry): T1 sequence (whole entry)

[7] = molecular target: T5, Prostaglandin G/H synthase 2 (Mus musculus, UniProt Q05769); test: Inhibition of mouse COX-2 using [14C] arachidonic acid as substrate preincubated for 17 mins before substrate addition measured after 3 mins by thin-layer chromatographic analysis
T5 sequence (Q05769 whole entry): T2 sequence (whole entry)

OVCAR-3 [8] = test: Cytotoxicity against human OVCAR3 cells growth inhibition up to 250 uM after 2 days by WST1 assay; format: functional, cell-based; in short: as §2

## CSc1ccc(/C=C2\C=C(CC(=O)NS(=O)(=O)C(F)(F)F)c3cc(F)ccc32)cc1
[1]
  inhibition: 65%
MDA-MB-231
  EC50: 215 µM
[2]
  inhibition: 15%

## CC1=C(CC(=O)O)c2cc(F)ccc2/C1=C/c1ccc([S+](C)[O-])cc1 (stereo not given) [SULINDAC SULFOXIDE]
OVCAR-3 [3]
  EC50: 210 µM

## COc1ccc2c(c1)C(CC(=O)O)=C/C2=C\c1ccc(SC)cc1
[4]
  inhibition: 19%

## O=C(O)CC1=C/C(=C\c2ccc(-c3ccccc3)cc2)c2ccc(F)cc21
[1]
  inhibition: 75%
[5]
  inhibition: inactive
[6]
  IC50: 0.57 µM
MDA-MB-231
  EC50: 141 µM
[2]
  inhibition: 1%
[7]
  IC50: > 4 µM
OVCAR-3 [3]
  EC50: 132 µM

## CSc1ccc(/C=C2/C(C)=C(CC(=O)O)c3cc(F)ccc32)cc1 [SULINDAC SULFIDE]
MDA-MB-231
  EC50: 209 µM
OVCAR-3 [8]
  growth inhibition (GI): inactive

## CCOC(=O)CC1=C/C(=C\c2ccc(-c3ccccc3)cc2)c2ccc(F)cc21
[1]
  inhibition: 64%
[6]
  IC50: 1.1 µM
[2]
  inhibition: 28%

## CSc1ccc(/C=C2\C=C(CC(=O)O)c3cc(F)ccc32)cc1
[1]
  inhibition: 65%
[5]
  inhibition: inactive
[2]
  inhibition: 10%
OVCAR-3 [3]
  EC50: 223 µM

## CC(C)(C(=O)O)C1=C/C(=C\c2ccc(-c3ccccc3)cc2)c2ccc(F)cc21
[1]
  inhibition: 58%
[6]
  IC50: 2.2 µM

## CSc1ccc(/C=C2\C=C(CC(=O)NS(=O)(=O)c3ccc(F)cc3)c3cc(F)ccc32)cc1
[1]
  inhibition: 44%
[2]
  inhibition: 20%

## COc1ccc(S(=O)(=O)NC(=O)CC2=C/C(=C\c3ccc(SC)cc3)c3ccc(F)cc32)cc1
[1]
  inhibition: 58%
[2]
  inhibition: 8%

## CCOC(=O)CC1=C/C(=C\c2ccc(SC)cc2)c2ccc(F)cc21
[1]
  inhibition: 20%
[2]
  inhibition: 0%

## CCOC(=O)C(C)(C)C1=C/C(=C\c2ccc3c(c2)Cc2ccccc2-3)c2ccc(F)cc21
[1]
  inhibition: 34%
[2]
  inhibition: 18%

## CS(=O)(=O)c1ccc(-c2cccc(/C=C3\C=C(CC(=O)O)c4cc(F)ccc43)n2)cc1
[1]
  inhibition: 13%
[2]
  inhibition: 54%

## CC(C)(C)Oc1ccc(/C=C2\C=C(CC(=O)O)c3cc(F)ccc32)cc1
[1]
  inhibition: 17%
[2]
  inhibition: 5%
